Compound activity (PubChem)
TCR CD3 inh = inhibitors of human TCR-CD3 interaction. 0.37% of 360,000 active. inhibition, % at 9.4 µM. TAMRA-labeled TCR probe fluorescence, biochemical; in the data active means inhibition above about 19%;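 further: recombinant mutant TCR 2C K166C tagged with TAMRA read by polarization; 0% = receptor in buffer alone and 100% = receptor with positive control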
SIAE inh = blocks human sialic acid acetylesterase; SIAE FP-Rh probe binding, fluorescence polarization; inhibition, % at 9.66 µM; 0.69% of 370,000 active; AID 1053197;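 active means inhibition above a cutoff: mean of compounds within the control limits plus 3 SD of those, cut at about 17% in these data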;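 further: 0% = plate median of compound wells and 100% = probe without SIAE protein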
Tn6 DDE FP = disrupts Tn6 cyclic peptide binding to fibrin D-Dimer-E complex | inhibition, % at 8.3 µM | Fibrin DD(E) TRITC-Tn6 fluorescence polarization displacement | AID 720509 | 0.21% of 370,000 active | P02675;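 active means inhibition above a per-campaign cutoff: mean of compounds within control limits plus 3 SD, cut at about 15% in these data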;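 further: 0% = median of all compound wells on the plate and 100% = blocking peptide control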
Target sequence (P02675 whole entry, looked up): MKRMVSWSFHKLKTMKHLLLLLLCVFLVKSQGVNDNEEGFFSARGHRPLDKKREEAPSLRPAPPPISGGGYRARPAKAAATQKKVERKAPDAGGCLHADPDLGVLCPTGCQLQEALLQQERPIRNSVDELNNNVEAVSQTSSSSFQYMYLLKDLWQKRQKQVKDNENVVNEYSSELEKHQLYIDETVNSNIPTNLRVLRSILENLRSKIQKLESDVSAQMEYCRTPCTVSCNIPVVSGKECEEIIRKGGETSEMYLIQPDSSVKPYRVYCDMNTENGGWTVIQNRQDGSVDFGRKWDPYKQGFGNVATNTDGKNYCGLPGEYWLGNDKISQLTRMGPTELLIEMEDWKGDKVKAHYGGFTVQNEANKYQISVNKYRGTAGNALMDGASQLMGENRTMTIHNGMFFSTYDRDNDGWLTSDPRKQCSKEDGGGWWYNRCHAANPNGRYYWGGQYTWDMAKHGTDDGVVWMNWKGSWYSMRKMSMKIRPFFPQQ
HTRA1 inh = blocks human HTRA1 serine peptidase | 0.5% of 340,000 active | AID 504803 | inhibition, % at 5.96 µM | recombinant HTRA1, FP-rhodamine activity-based probe, fluorescence polarization; in the data active means inhibition above about 36%;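 further: 0% = enzyme with DMSO and 100% = wells lacking enzyme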
Tn7 DDE FP = disrupts Tn7 cyclic peptide binding to fibrin D-Dimer-E complex; P02675; FP displacement of FITC-Tn7 peptide from fibrin DD(E); 0% = median of compound wells per plate; inhibition, % at 8.3 µM; 0.13% of 370,000 active; AID 720508;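 active means inhibition above the mean of compounds falling within the control limits plus 3 SD of them, cut at about 14% in these data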;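 further: 0% = plate median of compound wells and 100% = 10 µM Aha-Tn7 peptide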
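System: human fibrin DD(E); quantity: Fibrin-DD(E) at 2 µM final; also added: fluorescent Tn7 probe at 0.1 µM; compound dosing: single nominal test concentration of 8.3 µM per compound; schedule: 10 min preincubation, 3 h with tracer, room temperature; detection: fluorescence polarization of the labelled Tn7 tracer; repeats: one replicate per compound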
mABHD4 FP = ABHD4 (mouse) inhibition, primary FP screen; inhibition, % at 8.92 µM; Q8VD66; 0.54% of 370,000 active; purified mABHD4, FP-Rh probe fluorescence polarization;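 active means inhibition exceeding the mean over every tested compound plus 3 SD, cut at about 30% in these data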;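 further: 0% = plate median of compound wells and 100% = S159A mutant with DMSO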
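Doses – 8.92 µM, single dose · Material – wild-type mouse ABHD4 protein · Replication – single well per compound (singlicate) · Measure – percent inhibition of probe binding, normalized to plate controls · Schedule – 45 min compound pre-incubation plus 60 min probe step, 25 °C · Detection – fluorescence polarization with parallel and perpendicular emission, 525/598 nm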
ABHD4 confirm = confirmation of mouse ABHD4 inhibitors | purified mABHD4, FP-Rh probe fluorescence polarization | 55% of 1,800 active | shares compounds with mABHD4 FP | AID 720658 | inhibition, % at 8.92 µM;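 active means mean inhibition across replicates above the hit cutoff set in the primary screen, cut at about 30% in these data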;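 further: 0% = wild-type ABHD4 with DMSO and 100% = catalytically dead S159A mutant with DMSO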
* hit, by the source's call; / = no result shown. Most compounds without a hit are left out; they make up all but 1.8% or so of the library.

SMILES | TCR CD3 inh | SIAE inh | Tn6 DDE FP | HTRA1 inh | Tn7 DDE FP | mABHD4 FP | ABHD4 confirm
C[C@@H]1CN([C@H](C)CO)C(=O)c2cc(NC(=O)Nc3ccc(C(F)(F)F)cc3)ccc2O[C@H]1CN(C)C(=O)Nc1ccc(F)cc1 | 7.6 | -157.5 | -6.5 | -112.4 | 2.1 | -131.7 | /
CCOC(=O)c1ccc(NC2=CC(=O)C(=O)c3ccccc32)cc1 | 15.4 | 7.4 | -2.5 | 8.7 | -0.8 | 30.0* | 43.7*
CCOC(=O)c1c(C)oc2c1c(CN1CCN(C(=O)OCC)CC1)c(O)c1ccccc12 | 7.3 | 12.1 | 5.5 | -5.8 | 2.5 | 31.3* | 39.0*
Cn1c(/N=C/c2c(O)ccc3ccccc23)nc2ccccc21 | 1.7 | 7.1 | -6.0 | 28.9 | -3.0 | 30.7* | 4.3
O=C1N/C(=N/NC(=O)c2cccc3ccccc23)S/C1=C\c1ccccc1OCc1ccccc1 | -3.5 | 2.1 | -5.1 | 8.2 | 4.3 | 5.0 | /
O=C(O)/C=C/C(=O)Nc1cc(F)ccc1F | -2.5 | -3.9 | -8.0 | 7.2 | -4.4 | 2.6 | /
c1ccc(CCn2cccc2)nc1 | -4.8 | 1.9 | 3.4 | 5.7 | 2.3 | 2.4 | /
CCNC(=S)NNC(=O)c1cnccn1 | / | 5.4 | 1.5 | / | 2.7 | 45.6* | 53.6*
CCOC(=O)c1c(CSc2ccccc2)n(C)c2cc(Br)c(O)c(CN(C)C)c12 | 3.3 | 8.0 | 2.0 | -6.4 | 2.9 | 39.3* | 8.7
COc1c(Cl)cc(C(=O)NN)cc1Cl | -1.3 | -2.1 | -0.5 | -6.9 | 0.8 | -9.2 | /
Fc1ccccc1N1CCN(c2nc(-c3cccs3)nc3ccccc23)CC1 | 0.7 | -10.0 | 2.1 | -26.2 | -2.0 | 32.8* | -24.6
NS(=O)(=O)c1ccc(NC2=CC(=O)C(=O)c3ccccc32)cc1 | -5.3 | 5.1 | -8.9 | 14.4 | 3.5 | 30.6* | 8.9
CC(=O)c1ccc(OCc2nnn(CC(=O)NS(=O)(=O)c3ccc(C)cc3)c2-c2ccccc2)cc1 | -1.7 | -9.3 | 8.3 | / | 2.5 | 3.8 | /
O=C(NN=C1CCN(Cc2ccccc2)CC1)c1cc2ccccc2cc1O | 8.9 | 11.7 | -9.2 | 36.0 | 4.5 | 46.0* | 42.7*
O=C(O)c1cc(-c2ccc(/C=N/NC(=S)Nc3ccccc3)o2)ccc1Cl | 14.8 | 5.7 | -7.0 | / | -1.1 | 39.2* | 50.1*
CN1CCc2cccc3c2C1Cc1ccc(O)c(O)c1-3 (stereo not drawn) | 7.0 | 5.7 | 0.5 | 35.5 | -2.8 | 53.3* | 0.6
O=C1CCCC(c2ccccc2)N1 (stereo not drawn) | -2.2 | 1.0 | 2.3 | 3.8 | 3.5 | -1.8 | /
CN(C)c1ccc(C=Nc2ccc(N(C)C)cc2)cc1 | 14.8 | 13.5 | 0.6 | 34.7 | -3.3 | 37.4* | 22.1
Cc1cccc(OC(C)CCN2CCC(C(O)(c3ccccc3)c3ccccc3)CC2)c1 (stereo not drawn) | / | -0.3 | -1.5 | / | -5.1 | 1.6 | /
O=c1cc(CSc2nnnn2-c2ccccc2)[nH]c2[nH]n(-c3ccccc3)c(=O)c12 | 3.7 | 9.1 | 2.0 | 22.4 | -3.6 | 32.2* | 4.7
CC(C)(C)NC(=O)C(c1ccc(O)cc1)N(Cc1ccc2c(c1)OCO2)C(=O)CCl (stereo not drawn) | 2.0 | 1.6 | 4.4 | 3.4 | 2.4 | -1.8 | /
COc1ccc(/C=N/Nc2cc(C)nc3ccc(OC)cc23)c(OC)c1 | -5.2 | 9.6 | -13.2 | 3.8 | 0.0 | 30.7* | 50.8*
O=C(N/N=C/c1ccc(O)c(O)c1O)/C(=C/c1ccc([N+](=O)[O-])cc1)NC(=O)c1ccccc1 | 18.0 | 12.4 | -2.6 | 62.9* | 3.0 | 56.8* | 67.1*
O=C(O)c1ccc(N/N=C/c2cn(Cc3ccccc3F)c3ccccc23)cc1 | 1.4 | 14.7 | -4.2 | 4.5 | -0.8 | 46.4* | 68.7*
C[C@H]1CN([C@@H](C)CO)S(=O)(=O)c2ccc(Br)cc2O[C@H]1CN(C)Cc1ccccc1 | 1.6 | -0.2 | 5.3 | -12.4 | -0.1 | 75.4* | -9.2
SMILES | TCR CD3 inh | SIAE inh | Tn6 DDE FP | HTRA1 inh | Tn7 DDE FP | mABHD4 FP | ABHD4 confirm
COC1=C(OC)C(=O)C(Sc2ccc3ccccc3c2)=CC1=O | 3.5 | 11.1 | -4.9 | 6.3 | -7.7 | 57.1* | 101.8*
C=C1CCC2C(C)(C)CCC[C@]2(C)[C@H]1CC1=C(O)C(=O)C(CO)=CC1=O (stereo partly drawn) | / | -0.4 | -5.0 | / | 5.9 | 38.8* | 70.9*
COc1ccc(-c2cnc3c(NC=O)cc(-c4ccccc4OC)cn23)cc1OC | -2.3 | 15.9 | -6.7 | / | -7.4 | 5.3 | /
COc1ccc(NC(=O)N(C)C[C@H]2OCCCC[C@H](C)Oc3ccc(NC(=O)Nc4cccc5ccccc45)cc3C(=O)N([C@@H](C)CO)C[C@H]2C)cc1 | -0.5 | -5.6 | 0.2 | / | 6.3 | 6.2 | /
O=C(N/N=C/c1ccccc1O)c1ccncc1 | -0.6 | -4.0 | -4.1 | 6.8 | -0.3 | 2.4 | /
COc1cc2c3c(c1)/C(=C1/SC(NC(C)=O)=NC1=O)C(=O)N3C(C)(C)C=C2C | 1.1 | 24.9* | -4.5 | 9.3 | 5.1 | 38.1* | 26.7
O=C(NC1CCOc2ccccc21)c1ccccn1 (stereo not drawn) | 8.3 | -5.0 | 3.7 | 1.3 | -6.2 | 7.4 | /
COc1ccc(N2CCN(C(=O)Cn3cncn3)CC2)cc1 | 10.6 | 6.4 | -3.7 | 1.0 | -1.3 | 36.6* | 2.5
COc1cc(C)c(S(=O)(=O)NCc2ccc3c(c2)OCO3)cc1C | -12.5 | -3.3 | -8.3 | -5.7 | 3.3 | -12.8 | /
C[C@H](NS(=O)(=O)c1c(Cl)cccc1Cl)C(=O)NNC(=O)COc1ccccc1F | 4.1 | 3.3 | -5.7 | 4.6 | -4.6 | 4.1 | /
COc1ccc(CC(=O)NCC2CCN(C(=O)C(=O)c3cc4ccccc4o3)CC2)cc1 | 4.3 | -3.4 | -6.6 | / | -2.6 | -1.7 | /
O=C(NCc1ccco1)C1CCCN(c2ncccn2)C1 (stereo not drawn) | / | 0.2 | 11.5 | / | 0.6 | 1.2 | /
CCOC(=O)C1CN(S(=O)(=O)c2ccc(OC)cc2)c2cc(CC(=O)OC)ccc2O1 (stereo not drawn) | -5.4 | -4.4 | -1.0 | -3.0 | 8.6 | -7.2 | /
CS(=O)(=O)Oc1ccc(Br)c2cccnc12 | 5.6 | -3.0 | 0.1 | 7.0 | 1.6 | 3.3 | /
Cc1ccc(-n2c(SCC(=O)c3ccc(F)cc3)nnc2-c2cnccn2)cc1 | / | -7.6 | -1.4 | / | 7.1 | -2.6 | /
CCOC(=O)c1c(C)oc2ccc(OC(=O)N3CCOCC3)cc12 | 5.7 | 2.4 | 1.5 | -1.7 | 2.7 | 39.8* | 39.8*
Cc1cc(C)c(S(=O)(=O)c2cccc(Br)c2C)c(=O)[nH]1 | -6.4 | 8.8 | -2.1 | 6.3 | -2.3 | 0.3 | /
CCCC[C@H]1C2CC(OC(=O)Nc3ccc(C(F)(F)F)cc3)C(C2)[C@H]2CCCCN21 (stereo partly drawn) | / | 0.6 | 3.1 | / | 6.8 | -0.6 | /
O=C(CCc1ccccc1)N[C@H]1[C@H](OC(=O)c2ccco2)CCC[C@@]12C(=O)N(Cc1ccccc1)c1ccccc12 | / | -7.5 | 1.7 | / | 0.7 | -8.0 | /
CCOC(=O)C1(C)CCCN(C(=O)c2ccccc2OC(F)(F)F)C1 (stereo not drawn) | -4.6 | -4.0 | 2.3 | / | -10.0 | -7.9 | /
